Results reported in ChEMBL document CHEMBL4043244, “Diverse amide analogs of sulindac for cancer treatment and prevention” (Bioorg Med Chem Lett, 2017).

Legend:
Type in all cases: functional
PC-3 = test: Growth inhibition of human PC3 cells after 72 hrs by CellTiter-Glo reagent based assay; conditions: PC-3, 72 h
Method in brief: (§1)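 Cancer cell lines (PC3 prostate, HT29 colorectal carcinoma, MDA-MB-231 breast) were screened by quantitative high-throughput screening in whole cells, and CC50 values were derived.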

HT-29 = test: Growth inhibition of human HT-29 cells after 72 hrs by CellTiter-Glo reagent based assay; conditions: HT-29, 72 h; method in brief: as §1
MDA-MB-231 = test: Growth inhibition of human MDA-MB-231 cells after 72 hrs by CellTiter-Glo reagent based assay; conditions: MDA-MB-231, 72 h; method in brief: as §1

Structure (SMILES) | CC50 (PC-3) [µM] | CC50 (HT-29) [µM] | CC50 (MDA-MB-231) [µM]
CCN(CC)CCN(C)C(=O)CC1=C(C)/C(=C/c2ccc([S+](C)[O-])cc2)c2ccc(F)cc21 (configuration not stated) | > 50 | 24 | > 50
CSc1ccc(/C=C2/C(C)=C(CC(=O)NCc3cccs3)c3cc(F)ccc32)cc1 | 11 | 2.16 | 5.66
CC1=C(CC(=O)NCc2ccccc2)c2cc(F)ccc2/C1=C\c1ccncc1 [CP-461 FREE BASE] | 5.71 | 2.14 | 3.68
CSc1ccc(/C=C2/C(C)=C(CC(=O)NCCC3CCCN3C)c3cc(F)ccc32)cc1 (configuration not stated) | 4.33 | 1.41 | 3.75
CSc1ccc(/C=C2/C(C)=C(CC(=O)NCCN3CCCC3)c3cc(F)ccc32)cc1 | 5.27 | 1.81 | 3.78
COC(=O)[C@H](C)NC(=O)CC1=C(C)/C(=C/c2ccc(SC)cc2)c2ccc(F)cc21 | > 50 | 23.9 | 38.9
CC1=C(CC(=O)NCCC(C)C)c2cc(F)ccc2/C1=C\c1nc2ccccc2s1 | > 50 | > 50 | 24.2
CC1=C(CC(=O)N(C)CCN(C)S(=O)(=O)c2cccc3c(N(C)C)cccc23)c2cc(F)ccc2/C1=C\c1ccc([S+](C)[O-])cc1 (configuration not stated) | 9.2 | 10.6 | > 50
COC(=O)[C@H](Cc1cnc[nH]1)NC(=O)CC1=C(C)/C(=C/c2ccc(SC)cc2)c2ccc(F)cc21 | > 50 | 23 | > 50
COc1cc(/C=C2/C(C)=C(CC(=O)N(C)CCN(C)C)c3cc(F)ccc32)cc(OC)c1OC | 11.4 | 4.68 | 10.8
CCN(CC)CCNC(=O)CC1=C(C)/C(=C/c2ccc([S+](C)[O-])cc2)c2ccc(F)cc21 (configuration not stated) | > 50 | 19.8 | > 50
CSc1ccc(/C=C2/C(C)=C(CC(=O)NCCC(C)C)c3cc(F)ccc32)cc1 | > 50 | > 50 | > 50
CCN1CCC[C@H]1CNC(=O)CC1=C(C)/C(=C/c2ccc([S+](C)[O-])cc2)c2ccc(F)cc21 (some centres not stated) | > 50 | 19 | > 50
CCNCCN(CC)C(=O)CC1=C(C)/C(=C/c2ccc([S+](C)[O-])cc2)c2ccc(F)cc21 (configuration not stated) | > 50 | 18.2 | > 50
CCS(=O)(=O)N(C)CCN(C)C(=O)CC1=C(C)/C(=C/c2ccc([S+](C)[O-])cc2)c2ccc(F)cc21 (configuration not stated) | > 50 | 42.6 | > 50
CCN(CCN(C)C)C(=O)CC1=C(C)/C(=C/c2ccc([S+](C)[O-])cc2)c2ccc(F)cc21 (configuration not stated) | > 50 | 18.2 | > 50
CSc1ccc(/C=C2/C(C)=C(CC(=O)NCCN3CCNCC3)c3cc(F)ccc32)cc1 | 6.66 | 2.98 | 7.66
COc1cc(/C=C2/C(C)=C(CC(=O)NCCCN(C)C)c3cc(F)ccc32)cc(OC)c1OC | 13 | 6.08 | 10.8
CCN(CC)CCNC(=O)CC1=C(C)/C(=C/c2ccc(SC)cc2)c2ccc(F)cc21 | 5.45 | 1.54 | 4.2
CNCCN(C)C(=O)CC1=C(C)/C(=C/c2ccc([S+](C)[O-])cc2)c2ccc(F)cc21 (configuration not stated) | > 50 | 34.5 | > 50

Structure (SMILES) | CC50 (PC-3) [µM] | CC50 (HT-29) [µM] | CC50 (MDA-MB-231) [µM]
CSc1ccc(/C=C2/C(C)=C(CC(=O)N(C)CCCN(C)C)c3cc(F)ccc32)cc1 | 6.98 | 2.18 | 5.41
CC1=C(CC(=O)N2CCC(N3CCCCC3)CC2)c2cc(F)ccc2/C1=C\c1ccc([S+](C)[O-])cc1 (configuration not stated) | > 50 | > 50 | > 50
CSc1ccc(/C=C2/C(C)=C(CC(=O)N(CCCNC(C)C)C(C)C)c3cc(F)ccc32)cc1 | 4.9 | 2.3 | 3.92
CCN1CCC[C@H]1CNC(=O)CC1=C(C)/C(=C/c2ccc(SC)cc2)c2ccc(F)cc21 | 4.64 | 1.16 | 3.72
COc1cc(/C=C2/C(C)=C(CC(=O)N3CCC[C@H]3CN3CCCC3)c3cc(F)ccc32)cc(OC)c1OC | 12.3 | 4.22 | 11.1
CSc1ccc(/C=C2/C(C)=C(CC(=O)N(C)CCN(C)S(=O)(=O)c3cccc4c(N(C)C)cccc34)c3cc(F)ccc32)cc1 | > 50 | > 50 | > 50
CC1=C(CC(=O)NCc2ccco2)c2cc(F)ccc2/C1=C\c1ccc([S+](C)[O-])cc1 (configuration not stated) | > 50 | 1 | 2.73
CC1=C(CC(=O)N2CCC[C@H]2CN2CCCC2)c2cc(F)ccc2/C1=C\c1ccc([S+](C)[O-])cc1 (some centres not stated) | > 50 | 20.2 | > 50
COc1cc(/C=C2/C(C)=C(CC(=O)NCCC(C)C)c3cc(F)ccc32)cc(OC)c1OC | 8.2 | 5.24 | 8.73
CC1=C(CC(=O)N(C)CCN(C)S(=O)(=O)c2cccc3ccccc23)c2cc(F)ccc2/C1=C\c1ccc([S+](C)[O-])cc1 (configuration not stated) | 8.96 | 3.99 | 29.1
CSc1ccc(/C=C2/C(C)=C(CC(=O)NCc3ccco3)c3cc(F)ccc32)cc1 | 13 | 2.08 | 3.4
CC1=C(CC(=O)NCCN(C)C)c2cc(F)ccc2/C1=C\c1nc2ccccc2s1 | 4.88 | 1.57 | 3.63
CSc1ccc(/C=C2/C(C)=C(CC(=O)Nc3ccc(N(C)C)cc3)c3cc(F)ccc32)cc1 | > 50 | > 50 | 30.6
CCN(CCN(C)C)C(=O)CC1=C(C)/C(=C/c2ccc(SC)cc2)c2ccc(F)cc21 | 5.07 | 1.36 | 3.96
CC1=C(CC(=O)NCCCN(C)C)c2cc(F)ccc2/C1=C\c1ccc([S+](C)[O-])cc1 (configuration not stated) | > 50 | 33.3 | > 50
CC1=C(CC(=O)N(C)CCN(C)S(=O)(=O)c2ccc3ccccc3c2)c2cc(F)ccc2/C1=C\c1ccc([S+](C)[O-])cc1 (configuration not stated) | 7.52 | 6.35 | 32.1
CCN(CC)CCNC(=O)CC1=C(C)/C(=C/c2nc3ccccc3s2)c2ccc(F)cc21 | 4.48 | 1.12 | 3.54
COc1cc(/C=C2/C(C)=C(CC(=O)NCCN(C)C)c3cc(F)ccc32)cc(OC)c1OC | 18.3 | 6.22 | 15.1
CCNCCN(CC)C(=O)CC1=C(C)/C(=C/c2ccc(SC)cc2)c2ccc(F)cc21 | 6.56 | 2.54 | 6.65
CSc1ccc(/C=C2/C(C)=C(CC(=O)NCc3ccccc3)c3cc(F)ccc32)cc1 | 16.4 | 1.52 | 3.61

Structure (SMILES) | CC50 (PC-3) [µM] | CC50 (HT-29) [µM] | CC50 (MDA-MB-231) [µM]
CSc1ccc(/C=C2/C(C)=C(CC(=O)N(C)CCN(C)S(=O)(=O)c3cccc4ccccc34)c3cc(F)ccc32)cc1 | > 50 | 16.2 | > 50
CC1=C(CC(=O)N2CCC[C@H]2CN2CCCC2)c2cc(F)ccc2/C1=C\c1nc2ccccc2s1 | 4.25 | 1.58 | 3.61
CC1=C(CC(=O)NCc2ccco2)c2cc(F)ccc2/C1=C\c1nc2ccccc2s1 | 26.4 | 5.48 | 6.7
CSc1ccc(/C=C2/C(C)=C(CC(=O)NCCN3CCCCC3)c3cc(F)ccc32)cc1 | 5.36 | 1.65 | 5.42
CCN(CC)CCN(C)C(=O)CC1=C(C)/C(=C/c2ccc(SC)cc2)c2ccc(F)cc21 | 5.65 | 1.49 | 3.77
CC1=C(CC(=O)NCCN(C)C)c2cc(F)ccc2/C1=C\c1ccc(S(C)(=O)=O)cc1 | > 50 | 12.7 | 37.5
CCN(CC)CCN(CC)C(=O)CC1=C(C)/C(=C/c2ccc(SC)cc2)c2ccc(F)cc21 | 6.21 | 1.83 | 5.22
CNCCCN(C)C(=O)CC1=C(C)/C(=C/c2ccc(SC)cc2)c2ccc(F)cc21 | 7.65 | 2.9 | 7.66
CSc1ccc(/C=C2/C(C)=C(CC(=O)NCc3cccnc3)c3cc(F)ccc32)cc1 | 18.5 | 4.83 | 7.36
CC1=C(CC(=O)N(C)CCN(C)C(=O)[C@@H](N)C(C)C)c2cc(F)ccc2/C1=C\c1ccc([S+](C)[O-])cc1 (some centres not stated) | > 50 | 30.2 | > 50
CCS(=O)(=O)N(C)CCN(C)C(=O)CC1=C(C)/C(=C/c2ccc(SC)cc2)c2ccc(F)cc21 | 14.3 | 4.2 | 10.1
CC1=C(CC(=O)N(CCCNC(C)C)C(C)C)c2cc(F)ccc2/C1=C\c1ccc([S+](C)[O-])cc1 (configuration not stated) | 48.3 | 16.3 | > 50
CC1=C(CC(=O)N(C)CCN(C)S(=O)(=O)c2ccc(C)cc2)c2cc(F)ccc2/C1=C\c1ccc([S+](C)[O-])cc1 (configuration not stated) | 11 | 6.18 | 17.8
CNCCN(C)C(=O)CC1=C(C)/C(=C/c2ccc(SC)cc2)c2ccc(F)cc21 | 6.75 | 2.8 | 5.84
CC1=C(CC(=O)NCCC(C)C)c2cc(F)ccc2/C1=C\c1ccc([S+](C)[O-])cc1 (configuration not stated) | 20.2 | 17.7 | 27.7
CSc1ccc(/C=C2/C(C)=C(CC(=O)N3CCC(N4CCCCC4)CC3)c3cc(F)ccc32)cc1 | 4.06 | 1.06 | 2.61
CSc1ccc(/C=C2/C(C)=C(CC(=O)N3CCN(C)CC3)c3cc(F)ccc32)cc1 | 13.4 | 4.29 | 11.5
CC1=C(CC(=O)N(C)CCN(C)S(C)(=O)=O)c2cc(F)ccc2/C1=C\c1ccc([S+](C)[O-])cc1 (configuration not stated) | 42.6 | 12.4 | 12.5
CC1=C(CC(=O)NCc2ccccc2)c2cc(F)ccc2/C1=C\c1nc2ccccc2s1 | > 50 | 23.6 | 19.6
